Experimental data published in ChEMBL document CHEMBL3997810, “A Novel Potent Anticancer Compound Optimized from a Natural Oridonin Scaffold Induces Apoptosis and Cell Cycle Arrest through the Mitochondrial Pathway” (J Med Chem, 2017).
Activity calls are given as the source filed them. The calls are words filed in the database; no cut-off is given here.

Key:
[1] = test system: MCF7; test: Induction of apoptosis in human MCF7 cells assessed as live cells at 0.125 uM after 24 hrs by Annexin-V FITC/propidium iodide staining based flow cytometry (reference value: 97%); format: functional
[2] = test system: MCF7; test: Induction of apoptosis in human MCF7 cells assessed as late apoptotic cells at 1 uM after 24 hrs by Annexin-V FITC/propidium iodide staining based flow cytometry (reference value: 0.255%); format: functional
[3] = test system: MCF7; test: Inhibition of colony formation in human MCF7 cells incubated for 24 hrs measured after 10 days by crystal violet staining based microscopic method; format: functional, cell-based
How it was run: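 MCF-7 cells were plated at 3 × 10^2 per well and left overnight, then exposed to 0, 75, 150 or 300 nM (DMSO vehicle) for 24 h. Medium was removed and cells grew a further 10 days. Colonies were fixed in methanol for 15 min, stained with 0.1% crystal violet for 15 min and counted; a colony was >50 cells. At least three independent experiments, mean ± SD.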

[4] = test system: Bel-7402; test: Cell cycle arrest in human Bel7402 cells assessed as accumulation at G2/M phase at 2 uM after 48 hrs by propidium iodide staining based flow cytometry (reference value: 56.61%); format: functional
[5] = test system: MCF7; test: Induction of apoptosis in human MCF7 cells assessed as early apoptotic cells at 1 uM after 24 hrs by Annexin-V FITC/propidium iodide staining based flow cytometry (reference value: 2.65%); format: functional
[6] = test system: Bel-7402; test: Cell cycle arrest in human Bel7402 cells assessed as accumulation at S phase at 0.5 uM after 48 hrs by propidium iodide staining based flow cytometry (reference value: 8.78%); format: functional
[7] = test system: MCF7; test: Induction of apoptosis in human MCF7 cells assessed as live cells at 0.25 uM after 24 hrs by Annexin-V FITC/propidium iodide staining based flow cytometry (reference value: 97%); format: functional
[8] = test system: MCF7; test: Cell cycle arrest in human MCF7 cells assessed as accumulation at S phase at 0.125 uM after 48 hrs by propidium iodide staining based flow cytometry (reference value: 37.18%); format: functional
How it was run: (§1)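 MCF-7 cells, 5 × 10^4 per well, seeded overnight, then exposed to 0.125–1 μM compound, or DMSO, for 48 h. Ethanol-fixed (70%, −20 °C, 12 h) and stained with PI/RNase at 37 °C for 30 min. Phase distribution determined by flow cytometry.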

[9] = Antiproliferative activity against human BEL7404/CP20 cells after 48 hrs by MTT assay; format: functional, cell-based; settings: BEL7404/CP20, 48 h
How it was run: (§2)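 Colorimetric MTT assay. KB-3-1, NCI-H460 and Bel-7404 cells were seeded at 4000 cells/well; resistant KB/CP4, NCI-H460/MX20 and Bel-7404/CP20 were seeded at 7000 cells/well. Cells were pre-incubated 24 h at 37 °C, 5% CO2, then exposed to a compound concentration series for 48 h with DMSO ≤0.25%. Absorbance read at 570 nm. Quadruplicate wells, three repeats; means ± SD.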

[10] = molecular target: T1, M-phase inducer phosphatase 3 (Homo sapiens) (UniProt P30307); test: Induction of cdc25c phosphorylation in human MCF7 cells after 48 hrs by Western blot method; format: cell-based
T1 sequence (whole entry): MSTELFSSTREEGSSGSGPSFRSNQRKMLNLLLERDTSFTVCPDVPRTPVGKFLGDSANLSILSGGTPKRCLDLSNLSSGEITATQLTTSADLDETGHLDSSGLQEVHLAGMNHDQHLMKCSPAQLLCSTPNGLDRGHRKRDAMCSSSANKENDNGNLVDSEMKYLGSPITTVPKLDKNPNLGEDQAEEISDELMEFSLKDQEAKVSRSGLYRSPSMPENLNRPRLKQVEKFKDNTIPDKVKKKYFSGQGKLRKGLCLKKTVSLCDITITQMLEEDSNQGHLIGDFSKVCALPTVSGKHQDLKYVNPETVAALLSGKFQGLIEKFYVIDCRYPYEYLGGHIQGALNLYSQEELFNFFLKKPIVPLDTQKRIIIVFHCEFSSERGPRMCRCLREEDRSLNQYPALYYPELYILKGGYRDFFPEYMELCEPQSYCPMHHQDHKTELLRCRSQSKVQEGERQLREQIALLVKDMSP
How it was run: (§3)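 MCF-7 cells were treated at 0, 0.125, 0.25, 0.5 or 1 μM for 48 h, washed in ice-cold PBS and lysed on ice for 20 min. Lysates were spun at 13,000 g, 4 °C. 20 μg protein was run on SDS-PAGE and blotted to PVDF, probed overnight at 4 °C with primary antibodies, then with fluorescent secondary antibodies. Band density was expressed relative to β-actin; three independent experiments.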

[11] = test system: MCF7; test: Cell cycle arrest in human MCF7 cells assessed as accumulation at S phase at 0.25 uM after 48 hrs by propidium iodide staining based flow cytometry (reference value: 37.18%); format: functional; how it was run: as §1
[12] = test system: MCF7; test: Induction of apoptosis in human MCF7 cells assessed as necrotic cells at 0.5 uM after 24 hrs by Annexin-V FITC/propidium iodide staining based flow cytometry (reference value: 0.102%); format: functional
[13] = test system: Mus musculus; test: Hepatotoxicity in Balb/c nude mouse xenografted with human MCF7 cells assessed as morphological changes in liver at 20 mg/kg/day, iv for 4 weeks by hematoxylin and eosin staining based microscopic method; format: toxicity, organism-based; settings: in vivo, 672 h
How it was run: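 Male BALB/c nude mice (6 weeks old) carrying subcutaneous MCF-7 xenografts (1 × 10^6 cells). Dosed iv 20 mg/kg daily for 28 days in 10% DMF/2% poloxamer/88% saline; six mice per group. Organs then fixed in 4% paraformaldehyde, paraffin-embedded, cut at 5 μm, stained with Harris hematoxylin and eosin-phloxine, and examined by light microscopy.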

[14] = test system: MCF7; test: Induction of apoptosis in human MCF7 cells assessed as increase in Bax protein expression at 0.5 to 1 uM after 48 hrs by Western blot method; format: functional, cell-based; how it was run: as §3
[15] = test system: MCF7; test: Downregulation of cdc2 protein expression in human MCF7 cells after 48 hrs by Western blot method; format: functional, cell-based
How it was run: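 MCF-7 cells exposed to 0–1 μM compound for 48 h, then lysed on ice. Lysate (20 μg protein) run on 8–12% SDS-PAGE and transferred to PVDF. Probed overnight at 4 °C with primary antibodies, then fluorescent secondaries. Band densities normalized to β-actin. Mean ± SD of three independent experiments.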

[16] = test system: Bel-7402; test: Cell cycle arrest in human Bel7402 cells assessed as accumulation at G1 phase at 2 uM after 48 hrs by propidium iodide staining based flow cytometry (reference value: 34.61%); format: functional
[17] = test system: MCF7; test: Induction of apoptosis in human MCF7 cells assessed as early apoptotic cells at 0.125 uM after 24 hrs by Annexin-V FITC/propidium iodide staining based flow cytometry (reference value: 2.65%); format: functional
[18] = test system: MCF7; test: Induction of apoptosis in human MCF7 cells assessed as live cells at 0.5 uM after 24 hrs by Annexin-V FITC/propidium iodide staining based flow cytometry (reference value: 97%); format: functional
[19] = test system: MCF7; test: Induction of apoptosis in human MCF7 cells assessed as live cells at 1 uM after 24 hrs by Annexin-V FITC/propidium iodide staining based flow cytometry (reference value: 97%); format: functional
[20] = test system: MCF7; test: Cell cycle arrest in human MCF7 cells assessed as accumulation at S phase at 0.5 uM after 48 hrs by propidium iodide staining based flow cytometry (reference value: 37.18%); format: functional; how it was run: as §1
[21] = test system: BEL-7404 tumor cell line; test: Antiproliferative activity against human Bel7404 cells after 48 hrs by MTT assay; format: functional, cell-based; settings: BEL-7404, 48 h; how it was run: as §2

**Q.** For C=C1C(=O)[C@]23[C@H](OC(=O)/C=C/c4ccccc4)[C@H]1CC[C@H]2[C@]12C=CCC(C)(C)[C@H]1[C@H](O)[C@]3(O)OC2, which Activity [1] is on record?
**A.** 84.9%

**Q.** What about the Activity [2] of the same compound?
**A.** 45.2%

**Q.** What about the inhibition [3] of the same compound?
**A.** Dose-dependent effect

**Q.** What about the Activity [4] of the same compound?
**A.** 58.07%

**Q.** What about the Activity [5] of the same compound?
**A.** 22.4%

**Q.** And the Activity [6]?
**A.** 7.61%

**Q.** And the Activity [7]?
**A.** 69.7%

**Q.** What about the Activity [8] of the same compound?
**A.** 33.93%

**Q.** What about the IC50 [9] of the same compound?
**A.** 4.73 µM

**Q.** What about the Activity [10] of the same compound?
**A.** Dose-dependent effect

**Q.** What about the Activity [11] of the same compound?
**A.** 33.9%

**Q.** And the Activity [12]?
**A.** 2.18%

**Q.** And the Activity [13]?
**A.** Non-Toxic

**Q.** What about the Activity [14] of the same compound?
**A.** Active

**Q.** What about the Activity [15] of the same compound?
**A.** Dose-dependent effect

**Q.** What about the Activity [16] of the same compound?
**A.** 31.15%

**Q.** And the Activity [17]?
**A.** 4.64%

**Q.** What about the Activity [18] of the same compound?
**A.** 54.3%

**Q.** And the Activity [19]?
**A.** 31.2%

**Q.** And the Activity [20]?
**A.** 31.9%

**Q.** And the IC50 [21]?
**A.** 5.94 µM
